# In ChEMBL document CHEMBL1811883, “The combination of 4-anilinoquinazoline and cinnamic acid: a novel mode of binding to the epidermal growth factor receptor tyrosine kinase” (Bioorg Med Chem, 2011):
# Legend:
# A549 = test: Antiproliferative activity against human A549 cells after 48 hrs by MTT assay; assay type: functional, cell-based; conditions: A549, 48 h
# Outline: (§1)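 Cells exposed to compound at final concentrations from 0.01 to 100 (µg/mL per text) for 48 h. MTT (5 mg/mL in PBS) added for 6 h, then 10% SDS in 0.01 N HCl for a further 4 h at 37 °C. Absorbance read at 570 nm; survival expressed relative to untreated cells.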
# B16-F10 = test: Antiproliferative activity against mouse B16F10 cells assessed as inhibition of serum-stimulated cell growth after 48 hrs by MTT assay; assay type: functional, cell-based; conditions: B16-F10, 48 h; outline: as §1
# [1] = target: Epidermal growth factor receptor (Homo sapiens, UniProt P00533); test: Inhibition of recombinant EGFR expressed in baculovirus infected Sf9 cells after 1 hr by DELFIA/time-resolved fluorimetry assay
# A431 (Homo sapiens) = test: Antiproliferative activity against human A431 cells expressing EGFR assessed as inhibition of basal cell growth after 48 hrs by MTT assay; conditions: A431, 48 h
# Epidermal growth factor receptor, sequence (P00533 whole entry): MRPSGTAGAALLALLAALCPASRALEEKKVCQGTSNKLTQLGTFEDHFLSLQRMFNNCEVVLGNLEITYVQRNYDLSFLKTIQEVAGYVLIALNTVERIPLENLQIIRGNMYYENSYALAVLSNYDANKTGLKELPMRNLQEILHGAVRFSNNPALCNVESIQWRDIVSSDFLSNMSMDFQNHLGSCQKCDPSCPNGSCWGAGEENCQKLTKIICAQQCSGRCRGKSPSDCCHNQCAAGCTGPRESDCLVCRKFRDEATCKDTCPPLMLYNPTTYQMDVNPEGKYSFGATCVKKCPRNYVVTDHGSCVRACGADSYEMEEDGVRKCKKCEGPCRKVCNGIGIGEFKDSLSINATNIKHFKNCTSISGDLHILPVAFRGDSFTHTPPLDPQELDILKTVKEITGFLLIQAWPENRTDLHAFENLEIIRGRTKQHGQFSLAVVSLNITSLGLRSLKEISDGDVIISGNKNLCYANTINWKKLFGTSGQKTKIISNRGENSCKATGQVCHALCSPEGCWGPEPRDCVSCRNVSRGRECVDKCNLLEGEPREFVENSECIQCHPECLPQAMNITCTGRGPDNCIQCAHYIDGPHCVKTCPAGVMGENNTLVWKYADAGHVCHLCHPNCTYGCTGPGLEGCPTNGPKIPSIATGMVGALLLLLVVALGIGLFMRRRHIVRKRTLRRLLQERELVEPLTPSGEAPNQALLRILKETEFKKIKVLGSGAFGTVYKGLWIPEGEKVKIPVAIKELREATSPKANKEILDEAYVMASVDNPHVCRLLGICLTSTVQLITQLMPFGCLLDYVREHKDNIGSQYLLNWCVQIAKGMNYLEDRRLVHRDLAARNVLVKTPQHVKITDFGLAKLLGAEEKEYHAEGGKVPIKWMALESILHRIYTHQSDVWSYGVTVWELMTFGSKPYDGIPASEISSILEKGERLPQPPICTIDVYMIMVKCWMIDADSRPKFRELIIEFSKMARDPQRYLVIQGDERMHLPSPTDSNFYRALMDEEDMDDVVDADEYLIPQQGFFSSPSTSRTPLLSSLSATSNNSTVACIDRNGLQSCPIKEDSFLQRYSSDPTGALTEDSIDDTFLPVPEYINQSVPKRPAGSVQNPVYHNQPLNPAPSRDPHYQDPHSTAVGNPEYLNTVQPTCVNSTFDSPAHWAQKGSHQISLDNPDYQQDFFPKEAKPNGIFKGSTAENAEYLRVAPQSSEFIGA
SMILES,IC50 (A549),IC50 (B16-F10),IC50 [1],IC50 (A431 (Homo sapiens))
O=C(/C=C/c1ccccc1)Nc1ccc2ncnc(Nc3cccc(Br)c3)c2c1,3.96 mg/L,1.45 mg/L,–,–
O=C(/C=C/c1ccc(Cl)cc1)Nc1ccc2ncnc(Nc3cccc(Br)c3)c2c1,1.06 mg/L,0.38 mg/L,1.21 µM,–
O=C(/C=C/c1ccccc1Cl)Nc1ccc2ncnc(Nc3cccc(Br)c3)c2c1,6.63 mg/L,2 mg/L,–,–
O=C(/C=C/c1ccc(Br)cc1)Nc1ccc2ncnc(Nc3cccc(Br)c3)c2c1,15.3 mg/L,10.7 mg/L,–,–
O=C(/C=C/c1ccccc1Br)Nc1ccc2ncnc(Nc3cccc(Br)c3)c2c1,2.38 mg/L,0.92 mg/L,4.28 µM,–
COc1ccc(/C=C/C(=O)Nc2ccc3ncnc(Nc4cccc(Br)c4)c3c2)cc1,3.36 mg/L,1.24 mg/L,7.22 µM,–
COc1ccccc1/C=C/C(=O)Nc1ccc2ncnc(Nc3cccc(Br)c3)c2c1,3.55 mg/L,1.28 mg/L,7.71 µM,–
COc1cccc(/C=C/C(=O)Nc2ccc3ncnc(Nc4cccc(Br)c4)c3c2)c1,2.05 mg/L,0.87 mg/L,6.02 µM,–
O=C(/C=C/c1cccs1)Nc1ccc2ncnc(Nc3cccc(Br)c3)c2c1,4.66 mg/L,2.51 mg/L,–,–
Cc1ccc(/C=C/C(=O)Nc2ccc3ncnc(Nc4cccc(Br)c4)c3c2)cc1,3.01 mg/L,1.39 mg/L,–,–
O=C(/C=C/c1ccccc1[N+](=O)[O-])Nc1ccc2ncnc(Nc3cccc(Br)c3)c2c1,0.92 mg/L,0.338 mg/L,1.02 µM,0.98 µM
O=C(/C=C/c1cccc2ccccc12)Nc1ccc2ncnc(Nc3cccc(Cl)c3)c2c1,1.49 mg/L,0.671 mg/L,2.81 µM,–
Nc1ccc2ncnc(Nc3cccc(Cl)c3)c2c1,–,–,–,47 µM
Nc1ccc2ncnc(Nc3cccc(Br)c3)c2c1,–,–,–,42 µM
C#Cc1cccc(Nc2ncnc3cc(OCCOC)c(OCCOC)cc23)c1 [ERLOTINIB],–,0.02 mg/L,–,–

# Now from value to compound:
IC50 (A549),IC50 (B16-F10),IC50 [1],IC50 (A431 (Homo sapiens)),SMILES
1.85 mg/L,0.981 mg/L,5.16 µM,1.34 µM,O=C(/C=C/c1ccc([N+](=O)[O-])cc1)Nc1ccc2ncnc(Nc3cccc(Br)c3)c2c1
1.58 mg/L,0.68 mg/L,3.61 µM,–,O=C(/C=C/c1ccccc1)Nc1ccc2ncnc(Nc3cccc(Cl)c3)c2c1
12.4 mg/L,9.97 mg/L,–,–,O=C(/C=C/c1ccc(Cl)cc1)Nc1ccc2ncnc(Nc3cccc(Cl)c3)c2c1
4.58 mg/L,1.74 mg/L,–,–,O=C(/C=C/c1ccccc1Cl)Nc1ccc2ncnc(Nc3cccc(Cl)c3)c2c1
1.86 mg/L,0.75 mg/L,3.49 µM,–,O=C(/C=C/c1ccc(Br)cc1)Nc1ccc2ncnc(Nc3cccc(Cl)c3)c2c1
5.63 mg/L,1.65 mg/L,–,–,O=C(/C=C/c1ccccc1Br)Nc1ccc2ncnc(Nc3cccc(Cl)c3)c2c1
2.58 mg/L,1.05 mg/L,6.63 µM,–,COc1cccc(/C=C/C(=O)Nc2ccc3ncnc(Nc4cccc(Cl)c4)c3c2)c1
9.23 mg/L,4.26 mg/L,–,–,O=C(/C=C/c1cccs1)Nc1ccc2ncnc(Nc3cccc(Cl)c3)c2c1
6.03 mg/L,2.02 mg/L,–,–,Cc1ccc(/C=C/C(=O)Nc2ccc3ncnc(Nc4cccc(Cl)c4)c3c2)cc1
5.26 mg/L,2.05 mg/L,3.45 µM,2.13 µM,O=C(/C=C/c1ccc([N+](=O)[O-])cc1)Nc1ccc2ncnc(Nc3cccc(Cl)c3)c2c1
0.78 mg/L,0.3 mg/L,–,0.75 µM,O=C(/C=C/c1ccccc1[N+](=O)[O-])Nc1ccc2ncnc(Nc3cccc(Cl)c3)c2c1
–,–,0.12 µM,0.33 µM,O=C(/C=C/c1cccc([N+](=O)[O-])c1)Nc1ccc2ncnc(Nc3cccc(Br)c3)c2c1
–,–,0.19 µM,0.49 µM,O=C(/C=C/c1cccc([N+](=O)[O-])c1)Nc1ccc2ncnc(Nc3cccc(Cl)c3)c2c1
